In assay [1] the test system is Estrogen receptor alpha (Bos taurus). Description: Relative binding affinity to Estrogen receptor alpha in calf uterine cytosol compared to [3H]E2. Particulars: Uterus.
The target in assay [2] is T1, Estrogen receptor (Homo sapiens) (UniProt P03372).
T1 sequence (whole entry): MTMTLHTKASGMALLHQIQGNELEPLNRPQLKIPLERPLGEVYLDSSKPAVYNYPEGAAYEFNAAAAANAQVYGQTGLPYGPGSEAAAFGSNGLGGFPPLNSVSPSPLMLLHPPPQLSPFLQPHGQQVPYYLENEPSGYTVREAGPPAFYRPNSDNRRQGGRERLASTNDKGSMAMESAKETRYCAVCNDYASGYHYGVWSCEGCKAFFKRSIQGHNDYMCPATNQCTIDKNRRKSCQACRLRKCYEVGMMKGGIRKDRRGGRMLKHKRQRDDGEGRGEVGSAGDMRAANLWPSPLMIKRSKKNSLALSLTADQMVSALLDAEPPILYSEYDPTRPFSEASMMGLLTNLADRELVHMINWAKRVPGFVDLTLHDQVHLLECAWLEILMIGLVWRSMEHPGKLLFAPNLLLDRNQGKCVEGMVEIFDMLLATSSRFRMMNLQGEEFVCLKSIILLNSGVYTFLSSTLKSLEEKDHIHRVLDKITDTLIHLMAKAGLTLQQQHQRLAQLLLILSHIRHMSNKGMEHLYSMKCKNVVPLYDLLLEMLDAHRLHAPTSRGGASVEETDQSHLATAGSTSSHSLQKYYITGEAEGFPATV
Description: Activation of the estrogen receptors of MCF-7-2a cells at 10e-6 M. The gist of the method:
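MCF-7-2a cells stably carrying ERE(wtc)luc, kept one week in DMEM with L-glutamine, antibiotics and dextran/charcoal-treated BCS (50 mL/L). Seeded at about 2.2 × 10^5 cells/mL in six-well plates; compound added after 24 h and cells incubated 50 h. Lysed 20 min at room temperature, luciferase luminescence read for 10 s (RLU), normalized to Bradford protein. Line value taken at 1 μM.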

Some results are limits rather than exact numbers.

In assay [1], `CCN1CCN(CC)[C@@H](c2ccc(O)cc2F)[C@H]1c1ccc(O)cc1F` returned a relative binding affinity (RBA) of 0.03. In addition, the Relative activation in assay [2] was determined as 4%.

`COc1ccc([C@H]2NCCN[C@H]2c2ccc(OC)cc2Cl)c(Cl)c1`: the Relative activation in assay [2] turned out to be 1%.

In the case of `COc1ccc([C@H]2NCCN[C@H]2c2c(Cl)cc(OC)cc2Cl)c(Cl)c1`, the Relative activation in assay [2] was determined as 3%. On the same count and under the same terms, to `COc1ccc(Cl)c([C@H]2NCCN[C@H]2c2c(Cl)ccc(OC)c2Cl)c1Cl` belongs 8%. In the case of `Oc1ccc([C@H]2NCCN[C@H]2c2ccc(O)cc2)cc1`, in assay [1], the relative binding affinity (RBA) is < 0.02. Besides, the Relative activation in assay [2] is -1%. As for `CCN1CCN(CC)[C@@H](c2ccc(OC)cc2Cl)[C@H]1c1ccc(OC)cc1Cl`, the Relative activation in assay [2] stood at 0%. Compound `CCN1CCN(CC)[C@@H](c2ccc(O)cc2Cl)[C@H]1c1ccc(O)cc1Cl` displayed a relative binding affinity (RBA) in assay [1] of 0.17. Moreover, the Relative activation in assay [2] is 37%. Consider `CCN1CCN[C@H](c2ccc(O)cc2Cl)[C@@H]1c1ccc(O)cc1Cl`, for which the relative binding affinity (RBA) in assay [1] turned out to be 0.42. The Relative activation in assay [2] came out at 74%.

On to `COc1cc(Cl)c([C@H]2NCCN[C@H]2c2c(Cl)cc(OC)cc2Cl)c(Cl)c1`, for which the Relative activation in assay [2] was found to be 5%. The same measure, in the same setting: to `CCN1CCN(CC)[C@@H](c2ccc(OC)cc2)[C@H]1c1ccc(OC)cc1` belongs 4%; to `COc1ccc([C@H]2NCCN[C@H]2c2ccc(OC)cc2)cc1`, 5%. As to `CCN1CCN(CC)[C@@H](c2ccc(OC)cc2F)[C@H]1c1ccc(OC)cc1F`, the Relative activation in assay [2] is 7%.

For `CCN1CCN[C@H](c2ccc(OC)cc2Cl)[C@@H]1c1ccc(OC)cc1Cl`, in assay [2], the Relative activation turned out to be 4%. As for `Oc1ccc([C@H]2NCCN[C@H]2c2c(Cl)cc(O)cc2Cl)c(Cl)c1`, the relative binding affinity (RBA) in assay [1] was < 0.02. Also, the Relative activation in assay [2] was 20%. For `CCN1CCN(CC)[C@@H](c2ccc(O)cc2)[C@H]1c1ccc(O)cc1` the same measures were < 0.02 and 8%. Regarding `Oc1ccc(Cl)c([C@H]2NCCN[C@H]2c2c(Cl)ccc(O)c2Cl)c1Cl`, the relative binding affinity (RBA) in assay [1] was < 0.02. Also, in assay [2], the Relative activation was 12%. In the same order, the values of `CCN1CCN[C@H](c2ccc(O)cc2F)[C@@H]1c1ccc(O)cc1F` are 0.06 and 34%. For `COc1ccc([C@H]2NCCN[C@H]2c2ccc(OC)cc2F)c(F)c1`, in assay [2], the Relative activation came out at 4%.

As for `Oc1ccc([C@H]2NCCN[C@H]2c2ccc(O)cc2F)c(F)c1`, the relative binding affinity (RBA) in assay [1] is < 0.02. In addition, the Relative activation in assay [2] stood at 4%. Regarding `CCN1CCN[C@H](c2ccc(OC)cc2F)[C@@H]1c1ccc(OC)cc1F`, the Relative activation in assay [2] came out at 3%. `Oc1cc(Cl)c([C@H]2NCCN[C@H]2c2c(Cl)cc(O)cc2Cl)c(Cl)c1`: the relative binding affinity (RBA) in assay [1] was 0.05. Moreover, in assay [2], the Relative activation was determined as 73%. In the same order, the values of `Oc1ccc([C@H]2NCCN[C@H]2c2ccc(O)cc2Cl)c(Cl)c1` are < 0.02 and 7%.
